{"source": "ChEMBL document CHEMBL1129459", "about": "“Studies on disease-modifying antirheumatic drugs: synthesis of novel quinoline and quinazoline derivatives and their anti-inflammatory effect” (1996)", "assay_type_in_all_cases": "functional", "key": {"Rattus norvegicus [1]": {"system": "Rattus norvegicus", "assay": "Inhibitory effect of 12.5 mg/Kg orally administered compound against swelling of right hand paw as a measure of anti-inflammatory activity", "details": "po"}, "Rattus norvegicus [2]": {"species_on_record": "Rattus norvegicus", "assay": "Effective dose to inhibit the rat's left hand paw swelling by 50%.", "outline": "(§1)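 Adjuvant arthritis in male Lewis rats, 7 weeks old, n = 7. Rats were sensitized intradermally in the right hind plantar site with 0.05 mL of 0.5% killed M. tuberculosis H37 RA in liquid paraffin. Compound in 0.5% methylcellulose was given p.o. once daily for 14 days, starting day 0. Left hind paw volume was measured on days 0 and 14. ED50 came from linear regression across three or four doses.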"}, "Rattus norvegicus [3]": {"system": "Rattus norvegicus", "assay": "Inhibition of adjuvant induced swelling of rat right hind paw by 50 mg/kg p.o. administration.", "details": "route oral"}, "Rattus norvegicus [4]": {"species_on_record": "Rattus norvegicus", "assay": "Bone resorption inhibitory effect was evaluated as calcium released from bone into medium at 10 uM compound concentration, expressed as percent of control", "parameters": "scale not given: the % may be the effect or the level left", "outline": "(§2)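 Rat fetal long-bone (Raisz) assay. A pregnant Sprague–Dawley rat received 50 µCi 45Ca s.c. on gestation day 18. Fetal humeri (radii and ulnae) were taken the next day and cleaned of connective tissue and cartilage. Bones were preincubated 24 h at 37 °C, 5% CO2, in BGJb medium with 2 mg/mL BSA. They were then cultured 2 days with compound at 10 or 30 µM final. Read-out was 45Ca released/(released + bone-retained) ×100, mean of five bones, as % of untreated same-litter controls.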"}, "Rattus norvegicus [5]": {"species_on_record": "Rattus norvegicus", "assay": "Bone resorption inhibitory effect was evaluated as calcium released from bone into medium at 30 uM compound concentration, expressed as percent of control", "parameters": "scale not given: the % may be the effect or the level left", "outline": "as §2"}, "Rattus norvegicus [6]": {"species_on_record": "Rattus norvegicus", "assay": "Effective dose of compound to inhibit the rat's left hand paw swelling by 50%.", "outline": "as §1"}, "Rattus norvegicus [7]": {"species_on_record": "Rattus norvegicus", "assay": "Bone resorption inhibitory effect was evaluated as calcium released from bone into medium at 25 uM compound concentration, expressed as percent of control", "parameters": "scale not given: the % may be the effect or the level left"}}}
{"smiles": "COc1ccc(-c2nc(Cn3ccnc3C)nc3cc(OC)c(OC)cc23)cc1OC", "values": [{"measurement": "inhibition in vivo at 12.5 mg/kg", "setting": "Rattus norvegicus [1]", "value": "< 50", "unit": "%"}]}
{"smiles": "CCOC(=O)c1c(CCCn2cncn2)nc2cc(OC)c(OC)cc2c1-c1ccc(OC)c(OC)c1", "values": [{"measurement": "inhibition in vivo at 12.5 mg/kg", "setting": "Rattus norvegicus [1]", "value": "< 50", "unit": "%"}]}
{"smiles": "CCOC(=O)c1c(Cn2ccnc2CC)nc2cc(OC)c(OC)cc2c1-c1ccc(OC)c(OC)c1", "values": [{"measurement": "ED50", "setting": "Rattus norvegicus [2]", "value": 9.1, "unit": "mg/kg"}]}
{"smiles": "COC(=O)c1c(CSc2nccn2C)nc2cc(OC)c(OC)cc2c1-c1ccc(OC)c(OC)c1", "values": [{"measurement": "inhibition in vivo at 50 mg/kg", "setting": "Rattus norvegicus [3]", "value": 67, "unit": "%"}, {"measurement": "Activity", "setting": "Rattus norvegicus [4]", "value": 46, "unit": "%"}]}
{"smiles": "CCOC(=O)c1c(CSc2nccn2C)nc2cc(OC)c(OC)cc2c1-c1ccccc1", "values": [{"measurement": "inhibition in vivo at 50 mg/kg", "setting": "Rattus norvegicus [3]", "value": 31, "unit": "%"}]}
{"smiles": "CCOC(=O)c1c(CSc2nccn2CC)nc2cc(OC)c(OC)cc2c1-c1ccc(OC)c(OC)c1", "values": [{"measurement": "inhibition in vivo at 50 mg/kg", "setting": "Rattus norvegicus [3]", "value": 51, "unit": "%"}]}
{"smiles": "CCOC(=O)c1c(Cn2ccnc2C)nc2cc(OC)c(OC)cc2c1-c1ccc(OC)c(OC)c1", "values": [{"measurement": "inhibition in vivo at 12.5 mg/kg", "setting": "Rattus norvegicus [1]", "value": 55, "unit": "%"}]}
{"smiles": "CCOC(=O)c1c(CSc2nccn2C)nc2cc(OC)c(OC)cc2c1-c1ccc(Cl)cc1", "values": [{"measurement": "inhibition in vivo at 50 mg/kg", "setting": "Rattus norvegicus [3]", "value": 41, "unit": "%"}]}
{"smiles": "CCOC(=O)c1c(CSc2nccn2C)nc2ccccc2c1-c1ccc(OC)c(OC)c1", "values": [{"measurement": "inhibition in vivo at 50 mg/kg", "setting": "Rattus norvegicus [3]", "value": 33, "unit": "%"}]}
{"smiles": "CCOC(=O)c1c(CCc2nccn2C)nc2cc(OC)c(OC)cc2c1-c1ccc(OC)c(OC)c1", "values": [{"measurement": "ED50", "setting": "Rattus norvegicus [2]", "value": 14.7, "unit": "mg/kg"}, {"measurement": "inhibition in vivo at 50 mg/kg", "setting": "Rattus norvegicus [3]", "value": 75, "unit": "%"}]}
{"smiles": "CCOC(=O)c1c(CSc2nccn2C)nc2cc(OCC)c(OCC)cc2c1-c1ccc(OC)c(OC)c1", "values": [{"measurement": "inhibition in vivo at 50 mg/kg", "setting": "Rattus norvegicus [3]", "value": 59, "unit": "%"}]}
{"smiles": "CCOC(=O)c1c(CSc2nccn2C)nc2cc(OC)c(OC)cc2c1-c1ccc2c(c1)OCO2", "values": [{"measurement": "inhibition in vivo at 50 mg/kg", "setting": "Rattus norvegicus [3]", "value": 63, "unit": "%"}]}
{"smiles": "CCOC(=O)c1c(CSc2nccn2C)nc2cc3c(cc2c1-c1ccc(OC)c(OC)c1)OCCO3", "values": [{"measurement": "inhibition in vivo at 50 mg/kg", "setting": "Rattus norvegicus [3]", "value": 56, "unit": "%"}, {"measurement": "Activity", "setting": "Rattus norvegicus [4]", "value": 66, "unit": "%"}]}
{"smiles": "CCOC(=O)c1c(C[S+]([O-])c2nccn2C)nc2cc(OC)c(OC)cc2c1-c1ccc(OC)c(OC)c1", "note": "(centres undefined)", "values": [{"measurement": "ED50", "setting": "Rattus norvegicus [2]", "value": 6.5, "unit": "mg/kg"}, {"measurement": "inhibition in vivo at 12.5 mg/kg", "setting": "Rattus norvegicus [1]", "value": 73, "unit": "%"}]}
{"smiles": "CCOC(=O)c1c(Cn2ccnc2)nc2cc(OC)c(OC)cc2c1-c1ccc(OC)c(OC)c1", "values": [{"measurement": "ED50", "setting": "Rattus norvegicus [2]", "value": 7.7, "unit": "mg/kg"}, {"measurement": "inhibition in vivo at 12.5 mg/kg", "setting": "Rattus norvegicus [1]", "value": 70, "unit": "%"}]}
{"smiles": "CCOC(=O)c1c(CSc2nccn2C)nc2cc(OC)c(OC)cc2c1-c1ccc(C)cc1", "values": [{"measurement": "inhibition in vivo at 50 mg/kg", "setting": "Rattus norvegicus [3]", "value": 67, "unit": "%"}]}
{"smiles": "COc1ccc(-c2nc(CSc3nccn3C)nc3cc(OC)c(OC)cc23)cc1OC", "values": [{"measurement": "inhibition in vivo at 50 mg/kg", "setting": "Rattus norvegicus [3]", "value": "< 50", "unit": "%"}]}
{"smiles": "COc1ccc(-c2nc(Cn3cncn3)nc3cc(OC)c(OC)cc23)cc1OC", "values": [{"measurement": "inhibition in vivo at 12.5 mg/kg", "setting": "Rattus norvegicus [1]", "value": "< 50", "unit": "%"}]}
{"smiles": "COc1ccc(-c2nc(CCc3nccn3C)nc3cc(OC)c(OC)cc23)cc1OC", "values": [{"measurement": "inhibition in vivo at 50 mg/kg", "setting": "Rattus norvegicus [3]", "value": 71, "unit": "%"}]}
{"smiles": "CCOC(=O)c1c(CSc2nccn2C)nc2cc(OC)c(OC)cc2c1-c1ccc(OC)c(OC)c1", "values": [{"measurement": "Activity", "setting": "Rattus norvegicus [5]", "value": 57, "unit": "%"}, {"measurement": "ED50", "setting": "Rattus norvegicus [6]", "value": 25, "unit": "mg/kg"}, {"measurement": "inhibition in vivo at 50 mg/kg", "setting": "Rattus norvegicus [3]", "value": 60, "unit": "%"}]}
{"smiles": "CCOC(=O)c1c(CSc2nncn2C)nc2cc(OC)c(OC)cc2c1-c1ccc(OC)c(OC)c1", "values": [{"measurement": "ED50", "setting": "Rattus norvegicus [6]", "value": 11.6, "unit": "mg/kg"}, {"measurement": "inhibition in vivo at 50 mg/kg", "setting": "Rattus norvegicus [3]", "value": 66, "unit": "%"}]}
{"smiles": "CCOC(=O)c1c(CS(=O)(=O)c2nccn2C)nc2cc(OC)c(OC)cc2c1-c1ccc(OC)c(OC)c1", "values": [{"measurement": "inhibition in vivo at 50 mg/kg", "setting": "Rattus norvegicus [3]", "value": 56, "unit": "%"}]}
{"smiles": "CCOC(=O)c1c(CSc2ncc[nH]2)nc2cc(OC)c(OC)cc2c1-c1ccc(OC)c(OC)c1", "values": [{"measurement": "inhibition in vivo at 50 mg/kg", "setting": "Rattus norvegicus [3]", "value": 60, "unit": "%"}]}
{"smiles": "CCOC(=O)c1c(CSc2nccn2C)nc2cc(OC)c(OC)cc2c1-c1ccc(OC)cc1", "values": [{"measurement": "inhibition in vivo at 50 mg/kg", "setting": "Rattus norvegicus [3]", "value": 64, "unit": "%"}]}
{"smiles": "CCOC(=O)c1c(CSc2nccn2C)nc2ccc(OC)cc2c1-c1ccc(OC)cc1", "values": [{"measurement": "inhibition in vivo at 50 mg/kg", "setting": "Rattus norvegicus [3]", "value": 45, "unit": "%"}, {"measurement": "Activity", "setting": "Rattus norvegicus [4]", "value": 66, "unit": "%"}]}
{"smiles": "CCOC(=O)c1c(Cn2cncn2)nc2cc(OC)c(OC)cc2c1-c1ccc(OC)c(OC)c1", "values": [{"measurement": "ED50", "setting": "Rattus norvegicus [2]", "value": 2.6, "unit": "mg/kg"}, {"measurement": "Activity", "setting": "Rattus norvegicus [5]", "value": 59, "unit": "%"}, {"measurement": "inhibition in vivo at 12.5 mg/kg", "setting": "Rattus norvegicus [1]", "value": 65, "unit": "%"}]}
{"smiles": "COc1cc2c(OC)c3c(c(-c4ccc5c(c4)OCO5)c2cc1OC)C(=O)OC3", "note": "[JUSTICIDIN A]", "values": [{"measurement": "inhibition in vivo at 50 mg/kg", "setting": "Rattus norvegicus [3]", "value": 10, "unit": "%"}, {"measurement": "Activity", "setting": "Rattus norvegicus [7]", "value": 48, "unit": "%"}]}
